This is an account of results in ChEMBL document CHEMBL1126042, “Reversible inhibitors of the gastric (H+/K+)-ATPase. 2. 1-Arylpyrrolo[3,2-c]quinolines: effect of the 4-substituent” (J Med Chem, 1992).

Assay [1] has as its target T1, Potassium-transporting ATPase (Rattus norvegicus, UniProt P09626). Nature of the assay: Inhibition of rat isolated gastric (H(+)/K(+))-ATPase. The class given is tissue-based, Stomach. In short, it runs like this: (§1)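 (H+/K+)-ATPase activity measured in lyophilized gastric vesicles; compounds dissolved in DMSO, then diluted into pH 7.0 buffer. IC50 given as mean ± range (n = 2) or as a single observed value (n = 1).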

Assay [2] concerns Rattus norvegicus. Nature of the assay: The compound was evaluated for the gastric antisecretory activity in the lumen-perfused rat on intravenous administration. In kind it is functional. Conditions: Stomach.
The test system of assay [3] is Rattus norvegicus. Kind of assay: Percentage inhibition of rat gastric secretion following 10 uM/Kg i.v.
Assay [4] deals with T2, Potassium-transporting ATPase (Rattus norvegicus) (UniProt P09626+P18598). Kind of assay: The compound was evaluated for the inhibition of gastric (H(+)/K(+))-ATPase at 100 uM. In kind it is protein-complex assay. Conditions: Stomach.
Assay [5] addresses T2, Potassium-transporting ATPase (Rattus norvegicus). Nature of the assay: The compound was evaluated for the inhibition of gastric (H(+)/K(+))-ATPase at 30 uM. Conditions: Stomach.
Assay [6] deals with Rattus norvegicus. Kind of assay: The compound was evaluated for the percentage inhibition of rat gastric secretion at a dose of 10 umol/kg on intravenous administration; d = Compound was too insoluble for intravenous administration. In kind it is functional, organism-based. Conditions: Stomach.
Assay [7] concerns the target Potassium-transporting ATPase (Rattus norvegicus, UniProt P09626+P18598). Nature of the assay: The compound was evaluated for the inhibition of gastric (H(+)/K(+))-ATPase; Compound was insoluble. The class given is protein-complex assay, Stomach. The method, boiled down: as §1
In assay [8] the test system is Rattus norvegicus. Nature of the assay: The compound was evaluated for the percentage inhibition of rat gastric secretion at a dose of 10 umol/kg on intravenous administration. Conditions: Stomach. The class given is functional.
Assay [9] has as its target T2, Potassium-transporting ATPase (Rattus norvegicus). Nature of the assay: The compound was evaluated for the inhibition of gastric H+/K+ ATPase at 10 uM. Conditions: Stomach. The class given is tissue-based.
Assay [10] relates to Canis familiaris. Nature of the assay: The compound was evaluated for the gastric antisecretory activity in the Heidenhain pouch dog for a dose of 1 umol/kg on intravenous administration. In kind it is functional. Conditions: Canis lupus familiaris, Stomach. The method, boiled down: (§2)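 Conscious Heidenhain pouch dogs dosed intravenously; inhibition of gastric acid secretion measured.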

The test system of assay [11] is Canis familiaris. Kind of assay: The compound was evaluated for the gastric antisecretory activity in the Heidenhain pouch dog for a dose of 4 umol/kg on intravenous administration. In kind it is functional. Conditions: Canis lupus familiaris, Stomach. The method, boiled down:
as §2

In assay [12] the target is T2, Potassium-transporting ATPase (Rattus norvegicus). Nature of the assay: The compound was evaluated for the inhibition of gastric H+/K+ ATPase at 100 uM. In kind it is tissue-based. Conditions: Stomach.
Assay [13] deals with Canis familiaris. Nature of the assay: The compound was evaluated for the gastric antisecretory activity in the Heidenhain pouch dog for a dose of 1 umol/kg on intravenous administration. In kind it is functional. Conditions: Canis lupus familiaris, Stomach. The method, boiled down: as §2
The target of assay [14] is T1, Potassium-transporting ATPase. Kind of assay: The compound was evaluated for the inhibition of gastric H+/K+ ATPase. The class given is tissue-based, Stomach. The method, boiled down: as §1

T1 sequence (P09626 whole entry): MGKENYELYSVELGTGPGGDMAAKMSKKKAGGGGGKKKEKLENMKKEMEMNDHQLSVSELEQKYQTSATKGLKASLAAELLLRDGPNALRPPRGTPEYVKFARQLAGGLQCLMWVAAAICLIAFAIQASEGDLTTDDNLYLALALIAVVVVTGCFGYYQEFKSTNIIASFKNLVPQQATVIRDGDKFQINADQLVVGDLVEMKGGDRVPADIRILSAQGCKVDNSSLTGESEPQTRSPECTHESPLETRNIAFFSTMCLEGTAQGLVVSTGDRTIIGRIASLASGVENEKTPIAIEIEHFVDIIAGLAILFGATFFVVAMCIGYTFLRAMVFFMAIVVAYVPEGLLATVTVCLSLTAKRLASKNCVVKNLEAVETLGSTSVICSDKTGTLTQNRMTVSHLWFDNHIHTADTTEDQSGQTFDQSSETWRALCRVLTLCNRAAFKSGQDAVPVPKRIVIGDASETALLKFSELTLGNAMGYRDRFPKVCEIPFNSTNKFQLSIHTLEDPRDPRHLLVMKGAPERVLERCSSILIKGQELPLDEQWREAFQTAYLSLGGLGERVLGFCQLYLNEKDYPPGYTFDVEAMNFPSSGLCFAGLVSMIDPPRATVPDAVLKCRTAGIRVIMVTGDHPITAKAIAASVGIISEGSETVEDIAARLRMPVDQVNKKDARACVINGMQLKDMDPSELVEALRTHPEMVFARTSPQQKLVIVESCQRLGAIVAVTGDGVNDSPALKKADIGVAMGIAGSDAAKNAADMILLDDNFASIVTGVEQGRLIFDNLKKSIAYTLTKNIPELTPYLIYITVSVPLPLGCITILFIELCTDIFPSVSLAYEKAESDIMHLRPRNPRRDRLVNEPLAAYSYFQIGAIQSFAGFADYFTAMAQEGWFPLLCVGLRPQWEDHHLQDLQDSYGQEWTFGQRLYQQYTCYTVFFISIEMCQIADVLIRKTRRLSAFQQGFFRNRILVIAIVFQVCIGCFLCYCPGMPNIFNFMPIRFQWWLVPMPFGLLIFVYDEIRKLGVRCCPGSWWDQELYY
T1 sequence (P18598 whole entry, further chain): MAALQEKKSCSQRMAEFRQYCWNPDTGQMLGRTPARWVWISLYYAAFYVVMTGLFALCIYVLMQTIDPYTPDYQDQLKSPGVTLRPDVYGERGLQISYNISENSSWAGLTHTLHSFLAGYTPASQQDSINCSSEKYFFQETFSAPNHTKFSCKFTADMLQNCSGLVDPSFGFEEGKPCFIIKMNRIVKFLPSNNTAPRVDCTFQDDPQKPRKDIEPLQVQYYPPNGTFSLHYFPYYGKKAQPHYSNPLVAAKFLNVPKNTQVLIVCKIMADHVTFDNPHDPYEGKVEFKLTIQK
Chain of Potassium-transporting ATPase (Rattus norvegicus, UniProt P09626+P18598) (P09626 whole entry): as the sequence (P09626 whole entry) above
Chain of Potassium-transporting ATPase (Rattus norvegicus, UniProt P09626+P18598) (P18598 whole entry): as the sequence (P18598 whole entry, further chain) above

With `COc1cccc2c1nc(C)c1ccn(-c3ccccc3C)c12`, half-maximal inhibition in [1] (IC50) was put at 640 nM. Besides, in the assay with Rattus norvegicus [2], the ED50 (usually the dose that gives a 50% effect, or the effect in half of the subjects) was 7.08 µmol/kg. The Inhibition – broadly, the relative decrease from the control value, in per cent – with Rattus norvegicus [3] worked out at 48%.
For `CCOC(=O)c1cc(Nc2ccccc2C)c2cccc(OC)c2n1`, the midpoint of inhibition in [1], the IC50, lay at 850 nM. The same compound had an ED50 with Rattus norvegicus [2] of 8.2 µmol/kg.
`Cc1ccccc1N1CCc2c1nc1c(C)cccc1c2Cl`: the inhibition (in general, the change of the read-out against control, counted positive when it falls) in assay [4] was 8%.
On to `Cc1ccccc1-n1ccc2c(NCCCCO)nc3c(C)cccc3c21`, for which half-maximal inhibition in [1] (IC50) was put at 220 nM. In the assay on Rattus norvegicus [3], this compound had an Inhibition of 47%.
Consider `COc1ccccc1N1CCc2c(N)nc3c(OC)cccc3c21`, for which the IC50 (as a rule, the concentration needed to halve the response being measured) in assay [1] is 440 nM. Further, the Inhibition with Rattus norvegicus [3] is given as 20%.
For `Cc1ccccc1N1CCc2c1nc1c(C)cccc1c2Nc1ccccc1`, in that order: 1100 nM and 0%.
For `Cc1ccccc1-n1ccc2c(NCCCO)nc3c(C)cccc3c21`, in that order: 410 nM and 30%.
`CNc1nc2c(C)cccc2c2c1CCN2c1ccc(OC)cc1C`: half-maximal inhibition in assay [1] (IC50) was put at 280 nM. Besides, the Inhibition in the assay on Rattus norvegicus [3] was 67%.
Take `COc1nc2c(C)cccc2c2c1CCN2c1ccccc1C`: the inhibition in assay [5] is 0%; with Rattus norvegicus [6], “Too insoluble”.
For `COc1cccc2c3c(c(C(=O)Nc4ccccc4C)nc12)CCN3c1ccccc1C`, the IC50 result in [7] is “Insoluble”.
As to `Cc1ccccc1N1CCc2c(N(C)C)nc3c(C)cccc3c21`, the IC50 in assay [1] came out at 1030 nM. Moreover, the ED50 in the assay with Rattus norvegicus [2] turned out to be 7.2 µmol/kg. The Inhibition in the assay on Rattus norvegicus [3] stood at 56%.
With `CNC(=O)Nc1nc2c(C)cccc2c2c1CCN2c1ccccc1C`, half-maximal inhibition in [1] (IC50) was put at 4970 nM. Also, the inhibition result with Rattus norvegicus [6] was “Too insoluble”.
Regarding `Cc1ccccc1N1CCc2c(Cl)nc3c(C)cccc3c21`, the inhibition in vivo (as a rule, the change of the read-out against control, counted positive when it falls) at 10 µmol/kg with Rattus norvegicus [8] came to 15%. Besides, the inhibition in assay [9] was 25%.
With `CSc1nc2c(C)cccc2c2c1CCN2c1ccccc1C`, the values for the inhibition (in assay [5]; with Rattus norvegicus [6]) were 0% and “Too insoluble”, respectively.
Compound `CNc1nc2c(C)cccc2c2c1ccn2-c1ccccc1C` showed an IC50 in assay [1] of 290 nM. In addition, the Inhibition in the assay with Rattus norvegicus [3] was found to be 61%.
Compound `CNc1nc2c(C)cccc2c2c1CCN2c1ccccc1C` came in with an inhibition in vivo at 1 µmol/kg in the assay on Canis familiaris [10] of 67%. The same compound came in with an IC50 in [1] of 180 nM. Besides, in the assay with Rattus norvegicus [2], the ED50 is 2.8 µmol/kg. The same compound returned an Inhibition in the assay on Rattus norvegicus [3] of 72%. This compound also came in with an inhibition in vivo at 4 µmol/kg in the assay on Canis familiaris [11] of 95%.
Regarding `Cc1ccccc1-n1ccc2c(Cl)nc3c(C)cccc3c21`, the inhibition in assay [12] is 30%; in assay [9], 2%.
Regarding `Cc1ccccc1N1CCc2c(N)nc3c(C)cccc3c21`, the inhibition in vivo at 1 µmol/kg with Canis familiaris [13] was 53%. In assay [1], this compound displayed an IC50 of 220 nM. Besides, in the assay on Rattus norvegicus [2], the ED50 was found to be 4.3 µmol/kg. The Inhibition in the assay on Rattus norvegicus [3] stood at 63%.
As to `COc1ccccc1N1CCc2c(O)nc3c(OC)cccc3c21`, the inhibition result with Rattus norvegicus [6] is “Too insoluble”.
In [1], `CNc1nc2c(OC)cccc2c2c1CCN2c1ccccc1C` registered an IC50 of 250 nM. The Inhibition in the assay with Rattus norvegicus [3] stood at 49%.
For `Cc1ccccc1-n1ccc2c(NCCO)nc3c(C)cccc3c21`, in that order: 170 nM and 48%.
In assay [1], `COc1ccccc1N1CCc2c1c1cccc(OC)c1[nH]c2=O` yielded an IC50 of 33400 nM.
`COc1ccccc1N1CCc2c(Cl)nc3c(OC)cccc3c21`: the IC50 in assay [14] was found to be 10700 nM. The compound also came in with an inhibition in vivo at 10 µmol/kg in the assay on Rattus norvegicus [8] of 19%.
The compound `Cc1ccccc1N1CCc2cnc3c(C)cccc3c21` showed an IC50 in [1] of 980 nM. Besides, it took a dose of 16.2 µmol/kg to reach the 50% effect level in the assay with Rattus norvegicus [2] (ED50). The compound further displayed an Inhibition in the assay on Rattus norvegicus [3] of 47%.
With `COc1ccccc1N1CCc2cnc3c(OC)cccc3c21`, the IC50 in [1] was 1290 nM. In addition, the Inhibition in the assay on Rattus norvegicus [3] was 31%.
For `COc1cccc2c3c(c(NCCO)nc12)CCN3c1ccccc1C`, in that order: 280 nM and 67%.
In assay [1], `Cc1ccccc1N1CCc2c(NC(N)=O)nc3c(C)cccc3c21` displayed an IC50 of 1990 nM. The inhibition entry in the assay on Rattus norvegicus [6] is “Too insoluble”.
In [1], `Cc1ccccc1N1CCc2c(CO)nc3ccccc3c21` displayed an IC50 of 1230 nM. For the same compound, in the assay on Rattus norvegicus [3], the Inhibition is recorded as 33%.
